Shown are actives, neighbours in structure and some others; about 0.77% of the full set was active somewhere.
mIAP activ: activators of mouse IAP, primary screen, biochemical, luminescence, uHTS; activation factor at 10 µM; AID 2805, 2010; 330,000 compounds, 0.24% hits; muIAP, CDP-Star luminescence, 30 min; active compounds read high; 1 = vehicle-only enzyme signal, 0 = enzyme-free wells;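 active means activation factor of at least 2 at 20 µM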
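also added = chemiluminescent substrate CDP-Star | test system = mouse IAP enzyme | signal = chemiluminescence readout | compound = DMSO-dissolved test compounds | incubation = 30 min at room temperature | benchmarks = DMSO wells, no-enzyme wells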
hIAP block: human IAP inhibitors, primary screen, biochemical, luminescence, uHTS. Intestinal-type alkaline phosphatase (Homo sapiens), P09923. purified IAP, CDP-Star luminescence, 30 min. inhibition, % at 10 µM. 330,000 compounds, 0.12% hits. AID 2544, 2010;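 active means inhibition reaching a set limit with compound at 10 µM in the primary screen, cut at about 35% in these data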;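 further: plate controls were DMSO wells with enzyme for no effect and no-enzyme buffer wells for full effect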
Target sequence (P09923 whole entry, looked up): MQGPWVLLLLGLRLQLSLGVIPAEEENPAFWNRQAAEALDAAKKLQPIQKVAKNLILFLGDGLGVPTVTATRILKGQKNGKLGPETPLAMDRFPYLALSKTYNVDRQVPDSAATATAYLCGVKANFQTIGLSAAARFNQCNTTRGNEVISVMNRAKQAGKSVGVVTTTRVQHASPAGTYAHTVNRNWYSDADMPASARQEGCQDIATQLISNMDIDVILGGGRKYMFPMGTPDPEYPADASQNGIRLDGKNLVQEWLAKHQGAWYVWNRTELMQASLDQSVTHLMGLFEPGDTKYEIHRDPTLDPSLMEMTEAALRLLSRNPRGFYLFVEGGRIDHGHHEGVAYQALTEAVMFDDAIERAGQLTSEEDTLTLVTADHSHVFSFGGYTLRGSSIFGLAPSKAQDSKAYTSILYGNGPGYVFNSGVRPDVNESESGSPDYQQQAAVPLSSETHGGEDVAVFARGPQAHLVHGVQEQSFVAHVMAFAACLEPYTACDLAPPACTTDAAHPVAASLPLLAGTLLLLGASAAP
hIAP activ: human IAP activators, primary screen, biochemical, luminescence, uHTS; AID 2524, 2010; activation factor at 10 µM; Intestinal-type alkaline phosphatase (Homo sapiens), P09923; purified human IAP, CDP-Star luminescence, 30 min; active compounds read high; 1 = vehicle-only enzyme, 0 = enzyme-free background; 330,000 compounds, 0.16% hits;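 active means activation factor of the enzyme at least 2-fold when tested at 20 µM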
bIAP activator: bovine intestinal alkaline phosphatase activators, primary screen, biochemical, bovine IAP, CDP-star luminescence | alkaline phosphatase, intestinal [Bos taurus] | purified bovine IAP, 30 min; active compounds read high; fold of DMSO-control signal, blank-subtracted | activation factor at 20 µM | 200,000 compounds, 0.17% hits | AID 1016, 2008;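 active means activation factor of 2 or more at 20 µM, a signal rise over negative controls twice the positive control's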
bIAP inhibitor: bovine intestinal alkaline phosphatase inhibitors, primary screen, selectivity assay for TNAP inhibitor project, biochemical, bovine IAP, CDP-star luminescence | alkaline phosphatase, intestinal [Bos taurus] | purified bovine IAP, 30 min | inhibition, % at 20 µM | 190,000 tested, under 10 active;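 active means over 50% inhibition of intestinal alkaline phosphatase at 20 µM in the single-dose screen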
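test system = bovine IAP enzyme | medium = DEA buffer 100 mM, pH 9.8, with MgCl2 1.0 mM, ZnCl2 0.02 mM | detection = luminescence | dosing = single compound dose of 20 µM, 2% DMSO final | incubation = 30 min reaction at room temperature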
mIAP inh: inhibitors of mouse IAP, primary screen, biochemical, luminescence, uHTS; purified mouse IAP, CDP-Star luminescence, 30 min; inhibition, % at 10 µM; 330,000 compounds, 0.2% hits;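 active means inhibition of at least 40% at 10 µM in the primary screen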;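 further: plate controls were DMSO with enzyme for no effect and no enzyme wells for full effect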
* marks the source's active call; other numbers are inactive results; i = inactive; · = no result shown.

SMILES	mIAP activ	hIAP block	hIAP activ	bIAP activator	bIAP inhibitor	mIAP inh
Cc1cc(=O)oc2cc(OC(C)C(=O)NC3(C#N)CCCCC3)ccc12 (centres undefined)	0.9	-2	1	·	·	10
CC(C)n1c(-c2ccc(N(C)C)cc2)nc2ccccc21	0.93	-65	1.6	3.4*	-242	8
S=C(NCc1cccs1)Nc1cc(Cl)cc(Cl)c1	4*	-10	1.1	·	·	-300
CC[C@H](C)Cc1cn([C@@H](CCCCNC(=O)OC(C)(C)C)C(=O)NCCCCCCCCCCC(=O)N2CCN(C(=O)OC(C)(C)C)CC2)nn1	2.2*	3	0.97	·	·	-119
COC(=O)Nc1ccc(S(=O)(=O)Nc2ccc(C)cc2)cc1	·	·	·	0.9	6	·
CC(c1nnc(Sc2nnnn2-c2ccccc2)n1-c1ccc(F)cc1)N(C)C (centres undefined)	0.98	7	0.93	0.9	7	2
CC(C)c1ccc(NC(=O)C(c2ccc3c(c2)OCO3)N2CCN(C(=O)c3ccco3)CC2)cc1 (centres undefined)	2.1*	-8	1.1	1.6	-56	-107
Cc1ccc(-n2c(C)cc(/C=N/NC(N)=S)c2C)cc1	0.98	-7	1.1	1	1	2
O=C1/C(=C/c2ccc(O)c(O)c2)SC(=S)N1Nc1ccccc1	·	·	·	0.5	·	·
COc1ccc(C2=NOC(Cn3nc(-c4ccccc4)cc3C(=O)NCc3ccc(C)cc3)C2)cc1 (centres undefined)	3.3*	-8	1.1	·	·	-231
CCOc1cc(/C=C2\CCC/C(=C\c3cc(Cl)c(O)c(OCC)c3)C2=O)cc(Cl)c1O	0.56	21	0.79	0.3	·	44*
Cc1ccc(C)c(CN2CCC(CNC(=O)CCc3nnc4ccc(N5CCCCC5)nn34)CC2)c1	1	5	0.95	·	·	0
Cc1ccc(S(=O)(=O)NCCC(=O)N2CCC(C)CC2)cc1	1.1	7	0.93	·	·	-10
O=C(NCCc1cccc(Cl)c1)c1cc2ccccc2oc1=O	0.59	-3	1	·	·	41*
CCN(CC(=O)Nc1ccc(NC(C)=O)cc1)C(=O)CCCc1nc2ccccc2s1	1.1	-19	1.2	·	·	-6
Cc1ccc(CSCc2nc3ccccc3[nH]2)cc1	·	·	·	2.3*	-131	·
N#CCc1ccc(NC(=O)Nc2cccc3ccccc23)cc1	2.1*	-27	1.3	·	·	-110
S=C(Nc1ccc(Br)cc1)NC1CCCCC1	2.5*	1	0.99	1.1	-11	-150
CCOc1ccc(CNC(=O)C2CCN(c3nnc(C)c4c(C)n(-c5ccc(C)cc5)nc34)CC2)cc1	0.86	-47	1.5	·	·	14
CC(C)(C)OC(=O)NCCCCCNC(=O)c1nc[nH]c1C(=O)NCCCCCNC(=O)OC(C)(C)C	1.1	-44	1.4	·	·	-6
O=C(/C=C/c1ccco1)NC(=S)Nc1cccc([N+](=O)[O-])c1	0.41	-6	1.1	1	-3	60*
C=CCn1c(-c2ccc(OC)cc2)nc2ccccc21	0.93	1	0.99	0.9	13	7
Nc1c(N)c2ccccc2oc1=O	1	0	1	1	4	-3
COc1cc(/C=C2\N=C3CCCCCN3C2=O)ccc1O	0.76	-7	1.1	0.3	·	24
COc1ccc(CCc2nnc(CCC(=O)NCCc3ncccc3C)o2)cc1	0.97	12	0.88	1	-2	3
SMILES	mIAP activ	hIAP block	hIAP activ	bIAP activator	bIAP inhibitor	mIAP inh
COc1cc(C2c3c(oc4ccc(Cl)cc4c3=O)C(=O)N2Cc2ccco2)cc(OC)c1OC (centres undefined)	·	·	·	2.6*	-164	·
CCOc1ccc(C(C)NC(=S)NCc2ccc(Cl)cc2)cc1 (centres undefined)	4*	-16	1.2	1.1	-8	-301
COc1cccc(NS(=O)(=O)c2cn(C)c(=O)n(C)c2=O)c1	1.1	16	0.84	5.1*	-409	-6
O=C(Nc1cccc(-c2cccc(F)c2)c1)C1CCN(Cc2ccc(CO)o2)CC1	2.1*	-2	1	·	·	-107
COc1ccc(N(CC(=O)Nc2ccc(Cc3ccncc3)cc2)S(=O)(=O)c2ccccc2)cc1	2.4*	-22	1.2	·	·	-135
S=C(NCC1CCCCC1)Nc1ccc(Oc2ccccc2)cc1	3.3*	5	0.95	1.2	-18	-226
Cc1ccc2[nH]c(=O)c(C(c3nnnn3CCc3ccccc3)N3CCOCC3)cc2c1 (centres undefined)	0.54	4	0.96	1	4	46*
Oc1ccccc1/C=N/Nc1cccc2cccnc12	0.82	1	0.99	2.7*	-173	18
Clc1ccc(-n2nnc(-c3cccnc3Cl)n2)cc1Cl	0.51	5	0.95	0.9	10	49*
CCc1ccc(OCC(=O)N/N=C(\C)c2ccc(-n3ccnc3)cc2)cc1	0.93	-14	1.1	2*	-100	7
CCCOC(=O)c1ccc(Oc2c(-c3ccc(OC)cc3O)n[nH]c2C)cc1	0.98	-80	1.8	1.2	-15	2
CC1Cc2ccccc2N1C(=O)CSc1nnc(Cc2ccccc2)n1CCc1ccccc1 (centres undefined)	·	·	·	5.4*	-442	·
C[C@@H]1O[C@@H](Oc2c(-c3cc(O)c(O)c(O)c3)oc3cc(O)cc(O)c3c2=O)[C@H](O)[C@H](O)[C@H]1O	0.87	-11	1.1	1.1	-15	13
CN(C)S(=O)(=O)c1cccc(NC(=S)NC23CC4CC(CC(C4)C2)C3)c1	2.7*	-14	1.1	·	·	-174
O=C(CCC(=O)N1CCN(Cc2ccccc2)CC1)Nc1nnc(C2CCCCC2)s1	1	-16	1.2	·	·	0
COc1cc(NC(=O)CN(c2cc(C)cc(C)c2)S(=O)(=O)c2c(C)noc2C)cc(OC)c1	3*	12	0.88	0.9	10	-198
CCCn1c(C(O)c2ccc3c(c2)OCO3)nc2ccccc21 (centres undefined)	0.97	-9	1.1	5.8*	-478	3
CCCCn1nc(C(=O)Nc2ccc3c(c2)OCO3)c2ccccc2c1=O	0.88	11	0.89	·	·	12
Cc1cccc(NC(=O)COC(=O)c2ccccc2-c2nc3ccccc3s2)c1C	1	11	0.89	5.2*	-421	0
O=C(O)c1ccccc1C(=O)Nc1ccc(Br)c(C(F)(F)F)c1	1.1	4	0.96	·	·	-9
